Measured values: ChEMBL document CHEMBL1157237, “Methanolysis products of disorazole A1” (J Nat Prod, 2006)

What was measured:
Assay type in all cases: functional, cell-based
CCRF-CEM [1] = experiment: Antiproliferative activity against human CCRF-CEM cells after 72 hrs by celltitre assay
Summary of the method: (§1)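 Cultured in RPMI 1640 with 5% FBS at 37 °C and 5% CO2. Seeded in duplicate at about 5000 cells/well and incubated 24 h before 10-fold serial compound dilutions were added for 72 h. Viability measured by CellTiter-Glo luminescence. IC50 = concentration inhibiting growth by 50%.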

MCF7 = experiment: Antiproliferative activity against human MCF7 cells after 72 hrs by celltitre assay; details: MCF7, 72 h
Summary of the method: (§2)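 Cells grown in RPMI 1640 with 10% FBS at 37 °C under 5% CO2, seeded in duplicate at about 5000 cells/well and left 24 h. Compounds then added as 10-fold serial dilutions for 72 h. Viability read by CellTiter-Glo luminescence. IC50 taken as the concentration giving 50% inhibition of cell growth.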

[2] = Antiproliferative activity against human multidrug-resistant P-glycoprotein expressing NCI/ADR cells after 72 hrs by celltitre assay; details: NCI/ADR-RES; summary of the method: as §2
CCRF-CEM [3] = experiment: Antiproliferative activity against human multidrug-resistant P-glycoprotein expressing CCRF-CEM/PTX cells after 72 hrs by celltitre assay; summary of the method: as §1
A549 = experiment: Antiproliferative activity against human A549 cells after 72 hrs by celltitre assay; details: A549, 72 h; summary of the method: as §2

| IC50 (CCRF-CEM [1]) [nM] | IC50 (MCF7) [nM] | IC50 (CCRF-CEM [3]) [nM] | IC50 (A549) [nM] | SMILES | IC50 [2] [nM] |
| --- | --- | --- | --- | --- | --- |
| 0.33 | 0.62 | 1.3 | 0.73 | C/C=C/[C@H](O)C(C)(C)[C@@H]1C\C=C/C=C\C=C\[C@H](OC)Cc2nc(co2)C(=O)O[C@H](C(C)(C)[C@@H](O)/C=C/C)C/C=C\[C@@H](O)/C=C/C(OC)/C=C\c2nc(co2)C(=O)O1 (stereo not given in full) | 28 |
| 0.11 | 0.24 | 0.24 | 0.25 | C/C=C/[C@H](O)C(C)(C)[C@@H]1C\C=C/C=C\C=C\[C@H](OC)Cc2nc(co2)C(=O)O[C@H](C(C)(C)[C@@H](O)/C=C/C)C/C=C\[C@@H](O)C(OC)/C=C/C=C\c2nc(co2)C(=O)O1 (stereo not given in full) | 2.8 |

| SMILES | IC50 (CCRF-CEM [1]) [nM] | IC50 (MCF7) [nM] | IC50 (CCRF-CEM [3]) [nM] | IC50 (A549) [nM] | IC50 [2] [nM] |
| --- | --- | --- | --- | --- | --- |
| C/C=C/[C@H](O)C(C)(C)[C@@H]1C\C=C/C=C\C=C\[C@H](OC)Cc2nc(co2)C(=O)O[C@H](C(C)(C)[C@@H](O)/C=C/C)C/C=C\[C@H]2O[C@H]2/C=C/C=C\c2nc(co2)C(=O)O1 [DISORAZOLE A1] | 0.07 | 0.25 | 0.066 | 0.31 | 0.52 |
